Assay results gathered from unrelated publications.
Target: Activin receptor type-2A (ACVR2A, Homo sapiens, UniProt P27037)

| Compound | test | conditions | remaining binding [%] |
| --- | --- | --- | --- |
| O=C1NC(c2ccccn2)Sc2ccccc21 (stereo not shown) | cell-free assay, competition with immobilised ligand | 1 µM | 100 |
| Cc1cnc(Nc2ccc(C(=O)N3CCC(N4CCCC4)CC3)cc2)nc1-c1cc2ccccc2s1 | binding, competition with immobilised ligand | 1 µM | 69 |
| CN(c1nccc(-c2cnn3ncccc23)n1)C1CC1 | binding | 1 µM | 100 |
| O=C(NCc1ncc(C(F)(F)F)cc1Cl)c1ccc2c(c1)C1(CCS(=O)(=O)CC1)[C@@H](C1CC1)N2S(=O)(=O)c1ccc(F)cc1 | cell-free assay, competition with immobilised ligand | 1 µM | 100 |
| CN(C)c1ncc(F)c(-c2cnn3ncccc23)n1 | binding | 1 µM | 95 |
| CNC(=O)[C@@H]1CC[C@@H](n2c(-c3ccc4cnccc4c3)nc3ccc(C(=O)NCc4cccc(C(N)=O)c4)cc32)C1 | binding, competition with immobilised ligand | 1 µM | 100 |
| O=C(Nc1c[nH]nc1C(=O)NC1CCNCC1)c1cc(F)cc(F)c1 | binding, competition with immobilised ligand | 1 µM | 100 |
| O=C1CCc2cc(Nc3cc(OC4CCOCC4)c([N+](=O)[O-])cc3Cl)ccc2N1 | cell-free assay, competition with immobilised ligand | 1 µM | 81 |
| CN(C)c1nccc(-c2cnn3ncccc23)n1 | binding | 1 µM | 90 |
| O=C(NCCCC1CCCCC1)c1ccc(CNC(=O)c2cnn(-c3ccccc3)c2C(F)(F)F)cc1 | cell-free assay, competition with immobilised ligand | 0.1 µM | 83 |
| C[C@@H]1CCN(c2nccc(-c3cnn4ncccc34)n2)C1 | binding | 1 µM | 100 |
| C[C@@H](c1ccc(-n2cnc3c(N)ncnc32)cc1)N1CCc2nn(C)c(Cc3ccccc3)c2C1=O | binding, competition with immobilised ligand | 0.1 µM | 92 |
| COc1ccnn2ncc(-c3ccnc(N(C)C)n3)c12 | binding | 1 µM | 100 |
| CC(=O)Nc1c(C(C)=O)c(=O)n(C)c2nc(-c3ccc(Cl)cc3Cl)c(-c3ccc(Cl)cc3)cc12 | cell-free assay, competition with immobilised ligand | 1 µM | 100 |
| O=C(c1ccc(Nc2nccc(-c3cc4ccccc4s3)n2)cc1)N1CCC(N2CCCC2)CC1 | binding, competition with immobilised ligand | 1 µM | 90 |
| COc1ncc2cc3ccccc3nc2c1C#N | cell-free assay, competition with immobilised ligand | 5 µM | 85 |
| O=C(NCCCN1CCOCC1)c1ccc(Nc2nccc(-c3cc4ccccc4s3)n2)cc1 | binding, competition with immobilised ligand | 1 µM | 58 |
| N[C@H]1CCN(c2nccc(-c3cnn4ncccc34)n2)C1 | binding | 1 µM | 100 |
| CN(C)CC#Cc1ccc(OCCCc2sc(N3CCc4cccc(C(=O)Nc5nc6ccccc6s5)c4C3)nc2C(=O)O)c(F)c1 | cell-free assay, competition with immobilised ligand | 1 µM | 94 |
| COc1cnc(Nc2cccc(S(N)(=O)=O)c2)nc1N1CCN(c2ccccc2)C(=O)C1 | binding, competition with immobilised ligand | 1 µM | 100 |
| c1cnn2ncc(-c3ccnc(N4CCC45COC5)n3)c2c1 | binding | 1 µM | 99 |
| COc1ccc2c(O[C@@H]3C[C@H]4C(=O)N[C@]5(C(=O)O)CC5/C=C\CCCCC[C@H](NC(=O)OC5CCCC5)C(=O)N4C3)cc(-c3csc(NC(=O)C(C)C)n3)nc2c1C (stereo partly shown) | cell-free assay, competition with immobilised ligand | 1 µM | 72 |
